An excerpt weighted towards active compounds, which were near 1.6% of everything screened.
FLuc stim CS – FLuc activators, initial screening, artefact control for FLuc-dependent activation tests, biochemical, ATPlite luminescence; AID 1027, 2008; activation factor at 10 µM; Luciferin 4-monooxygenase (Photinus pyralis), P08659; 200,000 tested, under 10 active; ATPlite luciferase biochemical, 10 min; 0 = ATP-free wells, 1 = DMSO control;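 active means luciferase activation factor, scaled between plate controls, of at least 2 with compound at 10 µM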
Target sequence (P08659 whole entry, looked up): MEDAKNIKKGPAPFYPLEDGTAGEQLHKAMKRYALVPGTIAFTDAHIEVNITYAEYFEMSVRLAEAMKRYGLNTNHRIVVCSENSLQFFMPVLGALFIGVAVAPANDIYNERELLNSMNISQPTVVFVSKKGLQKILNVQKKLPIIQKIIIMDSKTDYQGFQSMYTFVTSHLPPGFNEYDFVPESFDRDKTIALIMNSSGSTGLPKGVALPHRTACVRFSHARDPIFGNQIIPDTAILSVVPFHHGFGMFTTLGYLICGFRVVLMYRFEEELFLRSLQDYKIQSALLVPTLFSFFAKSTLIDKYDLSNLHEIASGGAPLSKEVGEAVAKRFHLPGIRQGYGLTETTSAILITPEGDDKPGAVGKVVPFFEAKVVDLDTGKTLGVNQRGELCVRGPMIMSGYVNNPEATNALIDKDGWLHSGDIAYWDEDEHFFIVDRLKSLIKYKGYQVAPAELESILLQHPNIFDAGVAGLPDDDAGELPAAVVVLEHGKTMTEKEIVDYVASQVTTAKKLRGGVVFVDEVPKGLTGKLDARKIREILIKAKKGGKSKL
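assay system = Luciferase/luciferin detection reagent, cell-free biochemical luciferase assay | also added = ATP substrate | times = 10 min post-reagent at room temperature | measured by = luminescence from luciferase reaction | measure = luciferase activation, seen as luminescence increase over controls | benchmarks = low control with PBS replacing ATP, high control enzyme plus ATP without compound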
FLuc inh counter – firefly luciferase enzyme inhibitors, primary screen, artefact control for luciferase-based inhibitor screens, biochemical, luminescence, ATPLite. Luciferin 4-monooxygenase (Photinus pyralis), P08659. 10 min. inhibition, % at 10 µM. 200,000 compounds, 1.5% hits. AID 1006, 2008;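 active means inhibition above about 50% when tested at 10 µM, limit read from the data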
C8 TRAIL sens – viability loss with TRAIL in NB7+C8 cells, primary screen, TRAIL sensitizer project, cell-based, ATPlite luminescence; inhibition (viability loss, TRAIL sensitization), % at 10 µM; 360,000 compounds, 1% hits;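 active means compounds causing at least 50% loss of cell viability in the single-dose screen, relative to plate controls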
PPC-1+TRAIL kill – compounds killing PPC-1 cancer cells with TRAIL present, primary screen, TRAIL potentiator project, ATPLite luminescence, uHTS | PPC-1 cells + TRAIL, ATPLite viability luminescence | cell killing (% activity), % at 4 µM or 5 µM | 220,000 compounds, 0.41% hits | AID 1443, 2008;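 active means cell killing above 50% in the first pass at 4 µM, then a duplicate retest at 5 µM averaging 50% or more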
Hits are given with their value; - = inactive; . = not tested or not shown.

SMILES	FLuc stim CS	FLuc inh counter	C8 TRAIL sens	PPC-1+TRAIL kill
CC1CCc2cc(F)ccc2N1C(=O)CCl (centres undefined)	-	-	94.0	-
COCCNC(=O)c1noc2c1CCc1cc(OC)ccc1-2	-	-	-	-
CCS(=O)(=O)c1ncc(Cl)c(C(=O)Nc2ccc(S(=O)(=O)N(C)c3ccccc3)cc2)n1	.	.	98.5	.
COc1cc(OC)cc(C(=O)N[C@H](C(=O)NC2=NCCS2)C(C)C)c1	.	.	-	.
CN1CCN(c2ccc(-c3cccc(NC(=O)COc4ccc(Cl)cc4Cl)c3)nn2)CC1	.	.	67	.
CCN(CC)c1ccc(C(=O)OCc2cc(=O)oc3cc(O)ccc23)cc1	-	-	50.2	-
Cc1cccc(S(=O)(=O)NCCC(=O)OCC(=O)Nc2ccc(C#N)cc2)c1	-	-	-	-
Cc1ccc(C(=O)O/N=C(\N)c2ccccn2)cc1C	.	.	81	.
COc1ccc(S(=O)(=O)NC(C(=O)OCC(=O)Nc2ccc(N3CCOCC3)cc2)C(C)C)cc1 (centres undefined)	.	.	-	.
O=c1[nH]c(=S)[nH]c2c1C(c1ccc(Cl)cc1)OC(CCc1ccccc1)C2 (centres undefined)	.	.	-	.
Cc1cc([N+](=O)[O-])ccc1NC(=O)c1csc(C)c1C	.	.	-	.
CN(C)c1ccc(N=Nc2ccccc2C(=O)OCC(=O)NCC2CCCCC2)cc1	-	-	-	-
Cc1ccc2nc(N(CCCN(C)C)C(=O)c3ccc(S(=O)(=O)N4CCc5ccccc5C4)cc3)sc2c1	.	.	77	.
CC(=O)c1cn(Cc2ccccc2)c(=O)n(Cc2ccc(F)cc2)c1=O	-	79.4	-	-
Cc1[nH]n(-c2nc(-c3cccc([N+](=O)[O-])c3)cs2)c(=O)c1C	-	61	-	-
CCSc1ccccc1C(=O)Nc1cc(C)on1	-	-	-	-
Cc1ccc(S(=O)(=O)Nc2ccc(-c3cn4ccc(C)cc4n3)cc2)cc1	-	-	-	-
COc1cccc(NC(=S)NC2CC(C)CC(C)(C)C2)c1 (centres undefined)	.	.	-	.
CN=c1scc(-c2ccc(F)cc2)n1/N=C/c1ccc(O)c(O)c1	-	89.6	74.0	-
O=C(Nc1ncc2c(n1)CC(c1ccco1)CC2=O)c1ccccc1 (centres undefined)	-	-	-	58.0
Cc1cc2nc(-c3ccc(SCC(=O)Nc4ccc(S(=O)(=O)NC5CC5)cc4)nc3)[nH]c2cc1C	-	86	84	52
CN(Cc1ccccc1)C(=O)[C@@H]1CCCN1C(=O)[C@@H]1CCCN1C(=O)c1ccccc1	.	.	-	.
Nc1nc(-c2ccccn2)nc(N)c1Cc1ccccc1F	-	57	-	-
CC1CC(C)C(=O)C(C(CC2CC(=O)NC(=O)C2)OC(=O)CC(=O)c2ccccc2)C1 (centres undefined)	.	.	-	.
CC(C)CCNC(=O)CCc1nnc2ccc(N3CCC(C)CC3)nn12	.	.	-	.
SMILES	FLuc stim CS	FLuc inh counter	C8 TRAIL sens	PPC-1+TRAIL kill
CCC(=O)Nc1ccc(C(=O)OCc2ccccc2)cc1	-	-	-	-
CCN(CC(=O)NCc1ccc(Cl)cc1)C(=O)CSCC(=O)Nc1cccc(C)c1	.	.	-	.
Cc1noc(C)c1C(=O)Nc1nc2ccc(S(C)(=O)=O)cc2s1	.	.	54	.
OCCC1CN(C2CCC2)CCN1Cc1ccc(F)c(F)c1 (centres undefined)	.	.	-	.
CC(=O)c1cccc(NC(=O)Nc2ccc(C(=O)N3CCCC3)cc2)c1	-	60.8	-	-
O=C(NC(=S)NCCc1ccccc1)c1cccc(Cl)c1	.	.	-	.
COc1ccc2cc3cc(C(=O)N4CCN(C5CCCCC5)CC4)oc3nc2c1	.	.	-	.
Cc1cc(C(=O)Nc2ccc3c(c2)OCCO3)c(C)o1	-	54.5	-	-
COc1c(OC(C)=O)ccc(/C=C/c2ccc3cccc(OCc4ccccc4)c3n2)c1[N+](=O)[O-]	-	-	49.4	-
Cc1cc(C)c(S(=O)(=O)NNC(=O)C2CCN(Cc3ccccc3)CC2)c(C)c1	-	-	-	-
COc1ccccc1C(=O)Nc1nc(-c2ccc(S(=O)(=O)N3CCOCC3)cc2)cs1	-	-	75.5	-
CCN1CCN(C(=O)CN(c2ccc(F)cc2)S(=O)(=O)c2ccc(OC)c(OC)c2)CC1	.	.	-	.
O=C(Nc1ccc2c(c1)OCCO2)C(=O)c1c[nH]c2ccccc12	.	.	81.7	.
CCN1/C(=C/c2ccc3cc(C)ccc3[n+]2CC)Sc2cc(C)c(C)cc21	-	-	-	-
O=C(CN(Cc1ccccc1)C(=O)CCl)c1cccc(Br)c1	.	.	97	.
O=[N+]([O-])c1ccccc1Oc1ccc(S(=O)(=O)N2CCOCC2)cc1	.	.	-	.
Cc1ccc(-c2nn3c(C)nnc3c3ccccc23)cc1S(=O)(=O)NCCN1CCOCC1	-	-	-	-
O=C(N/N=C/c1ccccn1)c1ccc(N/N=C/c2ccccn2)cc1	-	72.3	-	-
O=C(Nc1ccc(Cl)cc1)/C(=C/c1cccc(O)c1)c1nc2ccccc2s1	-	-	88.0	-
COc1cc(OC)cc(C(=O)O/N=C(\N)c2cccc(C)c2)c1	.	.	-	.
O=C(/C=C/c1ccccc1Br)c1ccc2c(c1)OCO2	.	.	-	.
COC(=O)c1c(NC(=O)COC(=O)Cn2cnc3ccccc32)sc2c1CCCC2	-	-	-	-
COc1ccc(-c2csc(N3N=C(C)C(C)C3=O)n2)cc1 (centres undefined)	-	60.7	-	-
C=C1CC(COc2ccc3c(C)c(Cl)c(=O)oc3c2)(c2ccccc2)OC1=O (centres undefined)	.	.	90.4	.
CCOC(=O)c1sc(NC(=O)c2ccccc2)cc1C	-	69	50	-
SMILES	FLuc stim CS	FLuc inh counter	C8 TRAIL sens	PPC-1+TRAIL kill
Cc1cc(NC(=O)c2ccc(Cl)cc2)no1	-	59.2	-	-
O=C(CCC1CCCCC1)NCCS(=O)(=O)N1CCN(c2ccccc2)CC1	.	.	-	.
COc1cccc2[nH]c3ccccc3c(=O)c12	.	.	-	.
CCOC(=O)COc1ccc(-c2nnc(-c3ccccc3)o2)cc1	-	-	49	-
COc1cccc(C(=O)NC2=NCCS2)c1	-	52.3	-	-
COc1ccccc1NS(=O)(=O)c1cccc(-n2c(O)c(C=Nc3ccccc3C(=O)O)c3ccccc3c2=O)c1	.	.	-	-

High-throughput results: PubChem BioAssay, Sanford-Burnham Center for Chemical Genomics
